≈ marks a conversion by molar mass, not a printed value.
Columns and labels:
[1] = Oral bioavailability in rat; type: ADME, organism-based; details: in vivo
[2] = Volume of distribution in rat; type: ADME, organism-based; details: in vivo
Procedure, shortened: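 Plasma concentration–time data from rats (n=5) after IV 10 mg/kg or oral 100 mg/kg. Samples taken 0.25–48 h and measured by LC-MS/MS. Non-compartmental analysis; Vd calculated as AUMC0-∞ × dose divided by the square of AUC0-∞.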

Rattus norvegicus [3] = species on record: Rattus norvegicus; experiment: Clearance in rat; type: ADME, organism-based; details: in vivo
[4] = Drug excretion in rat urine; type: ADME; details: read-out: Drug excretion
[5] = AUC (0 to infinity) in rat at 10 mg/kg, iv; type: ADME, organism-based; set-up: time infinity, dose 10 mg/kg, route intravenous; details: plasma
Procedure, shortened: (§1)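 Rats, n=5, given 10 mg/kg IV via femoral vein catheter. Vehicle was 2% ethanol/saline or 30% DMSO/30% propylene glycol/20% PEG 3000/20% saline, depending on compound. Plasma sampled 0–48 h and urine collected in intervals to 48 h; both assayed by LC-MS/MS after acetonitrile precipitation. Non-compartmental analysis: CL = dose/AUC0-∞; fe = cumulative unchanged urinary amount/dose.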

Rattus norvegicus [6] = species on record: Rattus norvegicus; experiment: Half life in rat; type: ADME, organism-based; details: in vivo
[7] = Cmax in rat at 10 mg/kg, iv; type: ADME, organism-based; set-up: dose 10 mg/kg, route intravenous; details: in vivo
Procedure, shortened: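 Rats (n=5) given 10 mg/kg IV via femoral vein catheter. Vehicle was 2% ethanol/saline or 30% DMSO/30% propylene glycol/20% PEG 3000/20% saline, depending on compound. Serial plasma sampled 0–48 h and assayed by LC-MS/MS after acetonitrile precipitation. Cmax read by visual inspection of the concentration–time curve.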

[8] = Apparent permeability of the compound from apical to basal side of human Caco2 cells at 50 umol/L after 2 hrs by UPLC/MS analysis; type: ADME, cell-based; details: Caco-2
Procedure, shortened: (§2)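 Caco-2 monolayers grown 7 days on Transwell inserts, washed with HBSS/HEPES pH 7.4. Compound at 50 µmol/L added apically or basolaterally, then 2 h at 37°C. Receiver side sampled and quantified by UPLC/MS. Papp = (dQ/dt)/(A×C0), triplicates.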

Escherichia coli = experiment: Antibacterial activity against Escherichia coli K12 after overnight incubation by microbroth dilution technique; type: functional; details: K-12
Procedure, shortened: (§3)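 Non-mycobacterial strains: two-fold serial dilutions in broth by CLSI microbroth dilution. Inoculum about 10^5 cfu/mL; top final drug concentration 200 µg/mL. Aerobic incubation at 37°C overnight. MIC read visually as the lowest concentration with no visible growth.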

[9] = Clearance in Sprague-Dawley rat at 10 mg/kg, iv; type: ADME, organism-based; set-up: dose 10 mg/kg, route intravenous; details: in vivo; procedure, shortened: as §1
Staphylococcus aureus = experiment: Antibacterial activity against Staphylococcus aureus ATCC 29213 after overnight incubation by microbroth dilution technique; type: functional
Procedure, shortened: (§4)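 Two-fold serial broth dilutions per CLSI; inoculum about 10^5 CFU/mL; top final drug concentration 200 µg/mL; incubated aerobically overnight at 37°C. MIC read visually as the lowest concentration with no visible growth.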

[10] = Cmax in Sprague-Dawley rat at 10 mg/kg, iv; type: ADME, organism-based; set-up: dose 10 mg/kg, route intravenous; details: in vivo; procedure, shortened: as §1
[11] = AUC (0 to infinity) in Sprague-Dawley rat at 10 mg/kg, iv; type: ADME, organism-based; set-up: time infinity, dose 10 mg/kg, route intravenous; details: plasma; procedure, shortened: as §1
[12] = Half life in mouse liver microsomes; type: ADME, Microsome
Procedure, shortened: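 Mouse liver microsomes at 0.6381 mg/mL protein in 0.1 M potassium phosphate pH 7.4 with EDTA. Reaction started with NADPH regenerating system at 37°C; six time points including 0, triplicate wells. Quenched in cold acetonitrile with warfarin internal standard, analysed by LC–MS. Half-life from a first-order least-squares fit.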

Rattus norvegicus [13] = experiment: Toxicity in Sprague-Dawley rat assessed as seizures at 10 mg/kg, iv; type: organism-based; set-up: dose 10 mg/kg, route intravenous; details: in vivo
Procedure, shortened: (§5)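 Observed during rat IV pharmacokinetic study (n=5). Single 10 mg/kg dose via femoral vein catheter, flushed with heparinized locking solution. Vehicle was 2% ethanol/saline or 30% DMSO/30% propylene glycol/20% PEG 3000/20% saline. Animals followed with serial blood sampling to 48 h.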

Enterococcus faecalis = experiment: Antibacterial activity against Enterococcus faecalis ATCC 3186 after overnight incubation by microbroth dilution technique; type: functional; procedure, shortened: as §4
[14] = tested on: Mycobacterium tuberculosis; experiment: Antitubercular activity against Mycobacterium tuberculosis after 7 to 14 days by microbroth dilution technique; type: functional
Procedure, shortened: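 M. tuberculosis: CLSI microbroth dilution using two-fold serial drug dilutions in broth. Inoculum about 10^6 CFU/mL; top final concentration 200 µg/mL. Incubated aerobically at 37°C for 7 or 14 days. MIC taken as the lowest concentration preventing visible growth by eye.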

Vero = experiment: Cytotoxicity against african green monkey Vero cells after 72 hrs by MTT assay; type: cell-based; details: Chlorocebus sabaeus
Procedure, shortened: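 Vero cells in DMEM with 10% FBS, seeded at ~10% confluency and left to adhere overnight. Two-fold serial dilutions applied for 72 h at 37°C, 5% CO2. MTT read-out at 570 nm after overnight solubilization.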

[15] = Plasma protein binding in mouse at 10 uM after 4 hrs by LC/MS analysis; type: ADME, cell-free; details: read-out: PPB (converted)
Procedure, shortened: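 Compound at 10 µM (0.1% DMSO) in mouse or human plasma. Rapid equilibrium dialysis (MWCO 8K) against DPBS pH 7.4, 4 h at 37°C with orbital shaking. Both chambers matrix-matched, precipitated with acetonitrile containing warfarin internal standard, quantified by LC–MS. %Free = buffer/plasma × 100; %Bound = 100 − %Free.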

Rattus norvegicus [16] = experiment: Oral bioavailability in Sprague-Dawley rat at 100 mg/kg; type: ADME, organism-based; details: in vivo
Procedure, shortened: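 Fasted rats, n=5, dosed 100 mg/kg by oral gavage. Vehicle was 2% methanol, 60:40 PEG 3000/water or 10% vitamin E TPGS, depending on compound. Plasma sampled to 48 h and assayed by LC-MS/MS. F = (AUCoral×DoseIV)/(AUCIV×Doseoral), referenced to 10 mg/kg IV.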

Bacillus subtilis = experiment: Antibacterial activity against Bacillus subtilis ATCC 23857 after overnight incubation by microbroth dilution technique; type: functional; procedure, shortened: as §3
[17] = Volume of distribution in Sprague-Dawley rat at 10 mg/kg, iv; type: ADME, organism-based; set-up: dose 10 mg/kg, route intravenous; details: in vivo; procedure, shortened: as §1
[18] = Efflux ratio of apparent permeability from basal to apical side to apical to basal side of human Caco2 cells; details: Caco-2
Rattus norvegicus [19] = experiment: Toxicity in Sprague-Dawley rat assessed as mortality at 100 mg/kg, po; type: organism-based; set-up: dose 100 mg/kg, route oral; details: in vivo
Procedure, shortened: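 Observed during rat oral pharmacokinetic study (n=5). Overnight-fasted animals, water ad libitum, received 100 mg/kg by oral gavage. Vehicle was compound-dependent: 2% methanol (sonicated), 60:40 PEG 3000/water, or 10% vitamin E TPGS. Animals followed with sampling to 48 h.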

Streptococcus pneumoniae = experiment: Antibacterial activity against Streptococcus pneumoniae DAW27 after overnight incubation by microbroth dilution technique; type: functional; procedure, shortened: as §4
[20] = Apparent permeability of the compound from basal to apical side of human Caco2 cells at 50 umol/L after 2 hrs by UPLC/MS analysis; type: ADME, cell-based; details: Caco-2; procedure, shortened: as §2
Streptococcus pyogenes = experiment: Antibacterial activity against Streptococcus pyogenes ATCC 700294 after overnight incubation by microbroth dilution technique; type: functional; procedure, shortened: as §4
[21] = Drug excretion in Sprague-Dawley rat urine at 10 mg/kg, iv; type: ADME, organism-based; set-up: dose 10 mg/kg, route intravenous; details: read-out: Drug excretion; procedure, shortened: as §1
Rattus norvegicus [22] = experiment: Toxicity in Sprague-Dawley rat assessed as mortality at 10 mg/kg, iv; type: organism-based; set-up: dose 10 mg/kg, route intravenous; details: in vivo; procedure, shortened: as §5
[23] = Half life in Sprague-Dawley rat at 10 mg/kg, iv; type: ADME, organism-based; set-up: dose 10 mg/kg, route intravenous; details: in vivo; procedure, shortened: as §1
[24] = Solubility of the compound at pH 7.4 after 18 hrs by UV spectrometry; type: physicochemical; details: buffer, pH 7.4, 18 h
Procedure, shortened: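 10 mM DMSO stocks diluted 100-fold in system solution buffer pH 7.4 and held 18 h at room temperature. Filtered, diluted 1:1 with isopropanol and measured by UV (230–500 nm). Compared against a 600-fold diluted reference in buffer/isopropanol. Triplicates.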

[25] = Half life in human liver microsomes; type: ADME, Microsome
Bacillus anthracis = experiment: Antibacterial activity against Bacillus anthracis Sterne 34F2 after overnight incubation by microbroth dilution technique; type: functional; procedure, shortened: as §3

SMILES: CC1COc2c(N3CCN(C)CC3)c(F)cc3c(=O)c(C(=O)O)cn1c23 (stereo not drawn) [OFLOXACIN]
- bioavailability [1]: 78%
- Vd [2]: 0.99 L/kg
- CL (Rattus norvegicus [3]): 14.3 mL/min/kg
- dose excreted [4]: 46%
- AUC(0-inf) [5]: 6100 ng·h/mL
- t1/2 (Rattus norvegicus [6]): 90 min
- Cmax [7]: 10900 ng/mL

SMILES: O=[N+]([O-])c1ccc(C2=NOC(c3ccc(N4CCCCC4)cc3)C2)o1 (stereo not drawn)
- Papp A→B at 2 h, 50 µM [8]: 7.61 ×10⁻⁶ cm/s
- MIC (Escherichia coli): > 200 µg/mL
- clearance [9]: 62.8 mL/min/kg
- MIC (Staphylococcus aureus): 12.5 µg/mL (≈ 36.6 µM)
- Cmax [10]: 2280 ng/mL
- AUC(0-inf) [11]: 2750 ng·h/mL
- half-life [12]: 46.8 min
- Activity (Rattus norvegicus [13]): Non-toxic
- MIC (Enterococcus faecalis): > 200 µg/mL
- MIC [14]: 6 µg/mL (≈ 17.6 µM)
- IC50 (Vero): 2.5 µg/mL (≈ 7.32 µM)
- fraction unbound at 4 h, 10 µM [15]: 0.012
- F (Rattus norvegicus [16]): 29.4%
- MIC (Bacillus subtilis): 50 µg/mL (≈ 146 µM)
- Vd [17]: 10.9 L/kg
- efflux ratio [18]: 1.35
- Activity (Rattus norvegicus [19]): Non-toxic
- MIC (Streptococcus pneumoniae): 200 µg/mL (≈ 586 µM)
- Papp B→A at 2 h, 50 µM [20]: 10.3 ×10⁻⁶ cm/s
- MIC (Streptococcus pyogenes): 100 µg/mL (≈ 293 µM)
- dose excreted [21]: 0%
- Activity (Rattus norvegicus [22]): Non-toxic
- half-life [23]: 167 min
- solubility [24]: 1.1 µg/mL (≈ 3.22 µM)
- half-life [25]: 28.2 min
- MIC (Bacillus anthracis): > 200 µg/mL

From ChEMBL document CHEMBL2146426, “Antitubercular nitrofuran isoxazolines with improved pharmacokinetic properties” (Bioorg Med Chem, 2012)
